{"data": "Experimental data of several laboratories", "read-out": "cell growth or viability", "note": "Each line is one published result; the experiments were not run side by side."}
{"SMILES": "NCCC(=O)Nc1cccc(/N=c2\\cc(-c3ccc4c(c3)OCO4)oc3ccccc23)c1", "cell line": "A549", "test": "CCK-8", "conditions": "1 µM", "measurement": "inhibition", "result": "-1.71%"}
{"SMILES": "Cc1nc(Nc2ncc(C(=O)Nc3c(C)cccc3Cl)s2)cc(N2CC[C@H](O)C2)n1", "cell line": "MEG-01", "test": "ATP luminescence", "conditions": "10 µM, 72 h", "measurement": "inhibition", "result": "93%"}
{"SMILES": "C=C(NC(=O)C(=C)NC(=O)c1csc(C2=N[C@@H]3c4csc(n4)[C@H]4NC(=O)c5csc(n5)[C@H]([C@](C)(O)[C@@H](C)O)NC(=O)[C@H]5CSC(=N5)/C(=C/C)NC(=O)[C@H]([C@@H](C)O)NC(=O)c5csc(n5)[C@]3(CC2)NC(=O)[C@H](C)NC(=O)C(=C)NC(=O)[C@H](C)NC(=O)[C@H]([C@@H](C)CC)N[C@@H]2C=Cc3c([C@H](C)O)cc(nc3[C@H]2O)C(=O)O[C@@H]4C)n1)C(N)=O", "cell line": "U-251", "measurement": "EC50", "result": "900 nM"}
{"SMILES": "CCCCCCCCCCCCCCCCCCOc1ccc(CC(=O)OCC[N+](C)(C)C)cc1", "cell line": "NCI-H522", "test": "SRB", "conditions": "10 µM", "measurement": "inhibition", "result": "4.28%"}
{"SMILES": "Nc1nc2ccc(-c3c/c(=N\\c4ccccc4NC(=O)CCN4CCOCC4)c4ccccc4o3)cc2o1", "cell line": "A549", "test": "CCK-8", "conditions": "1 µM", "measurement": "inhibition", "result": "16.4%"}
{"SMILES": "CCCCCCCCCCCCCCCCCCOc1ccc(CC(=O)OCC[N+](CC)(CC)CC)cc1", "cell line": "NCI-H522", "test": "SRB", "conditions": "10 µM", "measurement": "inhibition", "result": "26.6%"}
{"SMILES": "NCCC(=O)Nc1ccccc1/N=c1\\cc(-c2ccc3c(c2)OCO3)oc2ccccc12", "cell line": "A549", "test": "CCK-8", "conditions": "1 µM", "measurement": "inhibition", "result": "3.27%"}
{"SMILES": "CN(C)CCNC(=O)c1ccc(-c2nc3ccc4[nH]ncc4c3c3c2CCCCC3)cc1", "cell line": "EOL1", "conditions": "72 h", "measurement": "GI50", "result": "143 nM"}
{"SMILES": "NCCC(=O)Nc1ccccc1/N=c1\\cc(-c2ccc3nc(N)oc3c2)oc2ccccc12", "cell line": "A549", "test": "CCK-8", "conditions": "1 µM", "measurement": "inhibition", "result": "18.6%"}
{"SMILES": "CCCS(=O)(=O)Oc1cc(C=NNC(=O)c2nc3ccccc3s2)ccc1OC", "cell line": "PC-3", "test": "MTT", "conditions": "100 µM, 48 h", "measurement": "cell death", "result": "33%"}
{"SMILES": "CCCCCCCCCCCCCCCCCCOc1ccccc1CC(=O)OCC[N+](C)(C)C", "cell line": "NCI-H522", "test": "SRB", "conditions": "10 µM", "measurement": "inhibition", "result": "97.8%"}
{"SMILES": "CCc1nc(C(N)=O)c(Nc2ccc(N3CCC(N4CCN(C)CC4)CC3)c(OC)c2)nc1NC1CCOCC1", "cell line": "EOL1", "conditions": "72 h", "measurement": "GI50", "result": "70 nM"}
{"SMILES": "CCCCCCCCCCCCCCCCCCOc1cccc(CC(=O)OCC[N+]2(C)CCCCC2)c1", "cell line": "NCI-H522", "test": "SRB", "conditions": "10 µM", "measurement": "inhibition", "result": "28.5%"}
{"SMILES": "Cc1n[nH]c2ccc3nc(-c4ccc(C(=O)NCCN(C)C)cc4)c4c(c3c12)CCCCC4", "cell line": "EOL1", "conditions": "72 h", "measurement": "GI50", "result": "107 nM"}
{"SMILES": "COc1ccc(C=NNC(=O)c2nc3ccccc3s2)cc1OS(C)(=O)=O", "cell line": "PC-3", "test": "MTT", "conditions": "100 µM, 48 h", "measurement": "cell death", "result": "44.5%"}
{"SMILES": "CCCCCCCCCCCCCCCCCCOc1ccc(CC(=O)OCC[N+]2(C)CCCC2)cc1", "cell line": "NCI-H522", "test": "SRB", "conditions": "10 µM", "measurement": "inhibition", "result": "3.23%"}
{"SMILES": "CC(C)(C)c1cc(NC(=O)Nc2ccc(-c3cn4c(n3)sc3cc(OCCN5CCOCC5)ccc34)cc2)no1", "cell line": "EOL1", "conditions": "72 h", "measurement": "GI50", "result": "< 0.1 nM"}
